Source: ChEMBL document CHEMBL1121454, “Alkylating nucleosides. 4. Synthesis and cytostatic activity of chloro- and iodomethylpyrazole nucleosides” (1980)
Values after ≈ are worked out from the molar mass of the structure shown.

What was measured:
Assay type in all cases: functional
HeLa = assay: Cytostatic activity against HeLa cells; conditions: Homo sapiens, read-out: ED50 (the source's name)
Procedure, shortened: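 HeLa cells at 10⁵ cells/mL in minimal Eagle's medium with 10% fetal calf serum, left 2–3 h at 37 °C in Leighton tubes to attach. Compound added as suspension in sterile saline with 0.05% Tween 80, 10% of final volume. Incubated 72 h at 37 °C. Growth from cell protein by Oyama–Eagle colorimetry; ED50 in μg/mL. 6-Mercaptopurine positive control.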

Mus musculus [1] = assay: Number of cures on day 30 in mice bearing ECA tumor at 25 mg/kg
Procedure, shortened: (§1)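 Ehrlich ascites carcinoma, about 5 × 10⁵ cells ip from a 7-day donor, in female ICR Swiss mice of 19–22 g. Nine ip doses at 24-h intervals from 24 h post-implant, in saline with 0.05% Tween 80, 0.4 mL. Groups of 7 treated, 30 controls; NCI protocols 1100/1200. Cures are survivors on day 30. 5-Fluorouracil 20 mg/kg/injection reference.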

Mus musculus [2] = assay: Number of survivors on day 5 to that of number(7) of mice at 25 mg/kg ip in mice bearing ECA tumor was determined; conditions: route intraperitoneal
Procedure, shortened: (§2)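 Female ICR Swiss mice (19–22 g) given about 5 × 10⁵ Ehrlich ascites carcinoma cells ip from a 7-day donor tumour. Starting 24 h later, nine ip doses at 24-h intervals, suspended in 0.9% NaCl with 0.05% Tween 80, 0.4 mL per injection. Groups of 7 treated and 30 controls. Read-out is survivors on day 5 over mice started.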

Mus musculus [3] = assay: Difference in weight on day 5 in mice bearing ECA tumor at 50 mg/kg
Procedure, shortened: (§3)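 Female ICR Swiss mice, 19–22 g, given about 5 × 10⁵ Ehrlich ascites cells ip from a 7-day donor. Starting 24 h later, nine daily ip doses suspended in 0.9% NaCl with 0.05% Tween 80, 0.4 mL. Groups of 7 treated, 30 controls, per NCI protocols 1100/1200. Value is weight difference (g) between test and control animals.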

Mus musculus [4] = assay: Difference in weight on day 5 in mice bearing ECA tumor at 12.5 mg/kg; procedure, shortened: as §3
Mus musculus [5] = assay: Percent increase in median survival time of treated mice compared with controls at 12.5 mg/kg
Procedure, shortened: (§4)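 Ehrlich carcinoma ascites in female ICR Swiss mice (19–22 g), about 5 × 10⁵ cells ip, per NCI protocols 1100/1200. From 24 h after implant, nine daily ip doses in saline with 0.05% Tween 80 (0.4 mL). Groups of 7 treated and 30 controls; 5-fluorouracil 20 (mg/kg)/injection as positive control. T/C × 100 taken from median survival time against controls; evaluation on day 30.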

Mus musculus [6] = assay: Number of cures on day 30 in mice bearing ECA tumor at 50 mg/kg; procedure, shortened: as §1
Mus musculus [7] = assay: Number of survivors on day 5 to that of number(7) of mice at 12.5 mg/kg ip in mice bearing ECA tumor was determined; conditions: route intraperitoneal; procedure, shortened: as §2
Mus musculus [8] = assay: Percent increase in median survival time of treated mice compared with controls at 25 mg/kg; procedure, shortened: as §4
Mus musculus [9] = assay: Difference in weight on day 5 in mice bearing ECA tumor at 25 mg/kg; procedure, shortened: as §3
Mus musculus [10] = assay: Number of survivors on day 5 to that of number(7) of mice at 50 mg/kg ip in mice bearing ECA tumor was determined; conditions: route intraperitoneal; procedure, shortened: as §2
Mus musculus [11] = assay: Percent increase in median survival time of treated mice compared with controls at 50 mg/kg; procedure, shortened: as §4
Mus musculus [12] = assay: Number of cures on day 30 in mice bearing ECA tumor at 12.5 mg/kg; procedure, shortened: as §1

With `CCOC(=O)c1cc(CCl)[nH]n1` the EC50 (HeLa) was over 100 µg/mL.
For `NC(=O)c1cc(CCl)[nH]n1`, the EC50 (HeLa) was over 100 µg/mL.
Work on `CC(=O)OC[C@H]1O[C@@H](n2nc(CCl)cc2C(N)=O)[C@H](OC(C)=O)[C@@H]1OC(C)=O` yielded an EC50 (HeLa) of 26 µg/mL (≈ 62.2 µM).
`CCOC(=O)c1cc(CCl)nn1[C@@H]1O[C@H](COC(C)=O)[C@@H](OC(C)=O)[C@H]1OC(C)=O` showed an EC50 (HeLa) of 32 µg/mL (≈ 71.6 µM).
`CC(=O)OC[C@H]1O[C@@H](n2nc(C(N)=O)cc2CCl)[C@H](OC(C)=O)[C@@H]1OC(C)=O` showed an EC50 (HeLa) of 12 µg/mL (≈ 28.7 µM).
`CC(=O)OC[C@H]1O[C@@H](n2nc(C(N)=O)cc2CI)[C@H](OC(C)=O)[C@@H]1OC(C)=O` gave a Cures (Mus musculus [1]) of 4, a Survivors (Mus musculus [2]) of 7 and an EC50 (HeLa) of 2 µg/mL (≈ 3.93 µM). The Weight difference (Mus musculus [3]) was -0.5, the Weight difference (Mus musculus [4]) was 0.3 and the T/C (Mus musculus [5]) was 121%. It also gave a Cures (Mus musculus [6]) of 1, a Survivors (Mus musculus [7]) of 7 and a T/C (Mus musculus [8]) of 141%. It also gave a Weight difference (Mus musculus [9]) of -0.25, a Survivors (Mus musculus [10]) of 7 and a T/C (Mus musculus [11]) of 100%. It also gave a Cures (Mus musculus [12]) of 2.
With `CCOC(=O)c1cc(CI)nn1[C@@H]1O[C@H](COC(C)=O)[C@@H](OC(C)=O)[C@H]1OC(C)=O` the EC50 (HeLa) was 5.5 µg/mL (≈ 10.2 µM).
For `CC(=O)OC[C@H]1O[C@@H](n2nc(CI)cc2C(N)=O)[C@H](OC(C)=O)[C@@H]1OC(C)=O`, the Cures (Mus musculus [1]) was 4, the Survivors (Mus musculus [2]) was 7 and the EC50 (HeLa) was 1.5 µg/mL (≈ 2.95 µM). The Weight difference (Mus musculus [3]) was -0.6, the Weight difference (Mus musculus [4]) was -0.6 and the T/C (Mus musculus [5]) was 131%. The Survivors (Mus musculus [7]) was 7, the T/C (Mus musculus [8]) was 158% and the Weight difference (Mus musculus [9]) was -0.4. The Survivors (Mus musculus [10]) was 7, the T/C % (Mus musculus [11]) was 63% and the Cures (Mus musculus [12]) was 2.
`CCOC(=O)c1cc(CCl)nn1C1O[C@@H](COC(C)=O)[C@H](OC(C)=O)[C@@H](OC(C)=O)[C@@H]1OC(C)=O` (some centres not stated) showed an EC50 (HeLa) of 40 µg/mL (≈ 77.1 µM).
`CCOC(=O)c1cc(CI)[nH]n1` gave an EC50 (HeLa) of over 100 µg/mL.
`CC(=O)OC[C@@H]1OC(n2nc(CCl)cc2C(N)=O)[C@@H](OC(C)=O)[C@H](OC(C)=O)[C@H]1OC(C)=O` (some centres not stated) was tested, and the EC50 (HeLa) was 18 µg/mL (≈ 36.7 µM).
In the case of `NC(=O)c1cc(CI)[nH]n1`, the EC50 (HeLa) is reported as over 100 µg/mL.
`CC(=O)OC[C@H]1OC(n2nc(CCl)cc2C(N)=O)[C@H](OC(C)=O)[C@@H](OC(C)=O)[C@@H]1OC(C)=O` (some centres not stated) was tested, and the EC50 (HeLa) was 12 µg/mL (≈ 24.5 µM).
`CCOC(=O)c1cc(CCl)nn1C1O[C@H](COC(C)=O)[C@@H](OC(C)=O)[C@H](OC(C)=O)[C@H]1OC(C)=O` (some centres not stated) gave an EC50 (HeLa) of over 100 µg/mL.
Work on `CCOC(=O)c1cc(CI)nn1C1O[C@@H](COC(C)=O)[C@H](OC(C)=O)[C@@H](OC(C)=O)[C@@H]1OC(C)=O` (some centres not stated) yielded an EC50 (HeLa) of 2.5 µg/mL (≈ 4.1 µM).
For `CC(=O)OC[C@@H]1OC(n2nc(CI)cc2C(N)=O)[C@@H](OC(C)=O)[C@H](OC(C)=O)[C@H]1OC(C)=O` (some centres not stated), the Cures (Mus musculus [1]) was 1, the Survivors (Mus musculus [2]) was 7 and the EC50 (HeLa) was 2 µg/mL (≈ 3.44 µM). The Weight difference (Mus musculus [3]) was -0.3, the Cures (Mus musculus [6]) was 4 and the T/C (Mus musculus [8]) was 105%. The Weight difference (Mus musculus [9]) was -0.1, the Survivors (Mus musculus [10]) was 7 and the T/C (Mus musculus [11]) was 176%.
